{"source": "ChEMBL document CHEMBL4038311", "about": "“An Ursolic Acid Derived Small Molecule Triggers Cancer Cell Death through Hyperstimulation of Macropinocytosis” (J Med Chem, 2017)", "key": {"[1]": {"test": "Cytotoxicity against mouse C2C12 cells assessed as cell viability at 20 uM after 24 to 48 hrs by CCK8 assay relative to control", "format": "cell-based", "details": "read-out: Activity", "outline": "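C2C12 or HDF cells, seeded at 5000/well, given 20 µM or 0.1% DMSO for 24 h or 48 h. CCK-8 absorbance read at 450 nm, relative to DMSO control. Six parallel wells, at least three independent repeats.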"}, "HepG2 [2]": {"system": "HepG2", "test": "Anticancer activity against human HepG2 cells assessed as cell viability at 20 uM after 48 hrs by CCK8 assay relative to control", "format": "functional", "details": "HepG2, 48 h, read-out: Activity", "outline": "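Cells (5000/well, pre-incubated overnight) exposed to 20 µM for 48 h. CCK-8 absorbance read at 450 nm. Viability given as percent of vehicle (DMSO) control, mean ± SD. Six parallel wells per condition, at least three independent repeats.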"}, "HeLa [3]": {"system": "HeLa", "test": "Induction of apoptosis in human HeLa cells assessed as increase in cleaved caspase-3 levels at 30 to 100 uM after 48 hrs by Western blot analysis", "format": "functional, cell-based", "outline": "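HeLa given indicated concentrations. RIPA lysates, BCA-quantified, SDS-PAGE and PVDF transfer. Anti-caspase-3 or anti-PARP1 applied overnight at 4 °C after 1 h 5% milk block, secondary 2 h at RT. Infrared imaging, GAPDH as loading control.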"}, "HeLa [4]": {"system": "HeLa", "test": "Induction of methuosis in human HeLa cells assessed as increase in vacuole formation preincubated cells with actin inhibitor cytochalasin D for 1 hr followed by compound addition measured after 24 hrs by phase contrast microscopic analysis", "format": "functional, cell-based", "outline": "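HeLa cells grown in DMEM with 10% FBS, 100 U/ml penicillin and 100 µg/ml streptomycin at 37 °C, 5% CO2 humidified air. The inhibitor was added before compound exposure. Vacuolization was judged in live cells by phase-contrast microscopy.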"}, "HT-1080": {"system": "HT-1080", "test": "Anticancer activity against human HT1080 cells assessed as vacuole formation at 20 uM after 24 hrs by phase contrast microscopic analysis", "format": "functional, cell-based"}, "HepG2 [5]": {"system": "HepG2", "test": "Anticancer activity against human HepG2 cells assessed as cell viability after 48 hrs by CCK8 assay", "format": "functional, cell-based", "details": "HepG2, 48 h", "outline": "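Seeded at 1000 cells/well in DMEM with 10% FBS at 37 °C, 5% CO2, overnight pre-incubation. Serial dilutions from a 100 mM DMSO stock gave final 0–50 µM, with 48 h exposure. CCK-8 read at 450 nm. IC50 fitted against DMSO control, given with s.d., n = 3 independent experiments.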"}}, "note": "pIC50: −log10 of the molar value. The source made the active and inactive calls. The calls are words filed in the database; no cut-off is given here."}
{"molecule": "C[C@H]1[C@H](C)CC[C@]2(C(=O)O)CC[C@]3(C)C(=CC[C@@H]4[C@@]5(C)Cc6cnn(-c7ccc(C#N)cc7)c6C(C)(C)[C@@H]5CC[C@]43C)[C@H]12", "values": [{"measurement": "viability at 20 µM", "setting": "[1]", "result": 13, "unit": "%"}, {"measurement": "viability at 20 µM", "setting": "HepG2 [2]", "result": 27.9, "unit": "%"}, {"measurement": "Activity", "setting": "HeLa [3]", "result": "Active"}, {"measurement": "Activity", "setting": "HeLa [4]", "result": "inactive"}, {"measurement": "Activity", "setting": "HT-1080", "result": "Active"}, {"measurement": "pIC50", "setting": "HepG2 [5]", "result": 4.78}]}
